Results reported in ChEMBL document CHEMBL5543089, “Discovery of a novel, highly potent EZH2 PROTAC degrader for targeting non-canonical oncogenic functions of EZH2” (Eur J Med Chem, 2024).
Activity calls are given as the source filed them. No cut-off for these calls is given here.

Key:
[1] = target: von Hippel-Lindau disease tumor suppressor/Polycomb protein EED (Homo sapiens) (UniProt O75530+P40337); assay: PROTAC activity at VHL/EED degradation in MLLr AML cell line human EOL1 cells assessed as protein degradation at 1 to 1000 nM measured after 1 to 24 hrs by Western blot analysis; assay type: cell-based; settings: dose 1-1000 nM, time 1-24 hrs
Summary of the method: (§1)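 Cells were seeded at 0.5–2 million per well and treated for 24 h, or for the stated times at 300 nM in the time course. Lysis was in RIPA with protease inhibitors; ~10 μg protein was run on SDS-PAGE and blotted to PVDF. Detection used fluorescent immunoblotting for EZH2, EED and SUZ12, with β-actin as loading control. Blots are representative of two biological experiments.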

[2] = target: T1, von Hippel-Lindau disease tumor suppressor/Histone-lysine N-methyltransferase EZH2 (Homo sapiens, UniProt Q15910+P40337); assay: PROTAC activity at VHL/EZH2 degradation in MLLr AML cell line human EOL1 cells assessed as protein degradation at 0.5 uM measured after 24 hrs by Western blot analysis; assay type: cell-based; summary of the method: as §1
[3] = target: Histone-lysine N-methyltransferase NSD3 (Homo sapiens) (UniProt Q9BZ95); assay: Inhibition of human NSD3 assessed as methyltransferase activity using Nucleosomes as substrate at 10 uM by radioisotope based MT HotSpot assay relative to control
Summary of the method: (§2)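 Radioisotope-based methyltransferase assay (MT HotSpot) run by a contract lab. Compound was tested at 10 μM against a panel of 20 methyltransferases, in duplicate. Values are means ± SD of two replicates.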

[4] = target: Protein arginine N-methyltransferase 3 (Homo sapiens) (UniProt O60678); assay: Inhibition of human PRMT3 assessed as methyltransferase activity using Histone H3 as substrate at 10 uM by radioisotope based MT HotSpot assay relative to control; summary of the method: as §2
[5] = target: Histone-arginine methyltransferase CARM1 (Homo sapiens) (UniProt Q86X55); assay: Inhibition of human PRMT4 assessed as methyltransferase activity using Histone H3 as substrate at 10 uM by radioisotope based MT HotSpot assay relative to control; summary of the method: as §2
[6] = target: PRMT5/MEP50 complex (Homo sapiens) (UniProt O14744+Q9BQA1); assay: Inhibition of human PRMT5/MEP50 assessed as methyltransferase activity using Histone H2A as substrate at 10 uM by radioisotope based MT HotSpot assay relative to control; assay type: protein-complex assay; summary of the method: as §2
[7] = target: Protein arginine N-methyltransferase 6 (Homo sapiens) (UniProt Q96LA8); assay: Inhibition of human PRMT6 assessed as methyltransferase activity using GST-GAR as substrate at 10 uM by radioisotope based MT HotSpot assay relative to control; summary of the method: as §2
[8] = target: Protein arginine N-methyltransferase 7 (Homo sapiens) (UniProt Q9NVM4); assay: Inhibition of human PRMT7 assessed as methyltransferase activity using GST-GAR as substrate at 10 uM by radioisotope based MT HotSpot assay relative to control; summary of the method: as §2
[9] = target: Histone-lysine N-methyltransferase SETD7 (Homo sapiens) (UniProt Q8WTS6); assay: Inhibition of human SET7/9 assessed as methyltransferase activity using Core histone as substrate at 10 uM by radioisotope based MT HotSpot assay relative to control; summary of the method: as §2
[10] = target: N-lysine methyltransferase KMT5A (Homo sapiens) (UniProt Q9NQR1); assay: Inhibition of human SET8 assessed as methyltransferase activity using Nucleosomes as substrate at 10 uM by radioisotope based MT HotSpot assay relative to control; summary of the method: as §2
[11] = target: Histone-lysine N-methyltransferase SMYD3 (Homo sapiens) (UniProt Q9H7B4); assay: Inhibition of human SMYD3 assessed as methyltransferase activity using MEKK2 as substrate at 10 uM by radioisotope based MT HotSpot assay relative to control; summary of the method: as §2
[12] = target: Histone-lysine N-methyltransferase SUV39H1 (Homo sapiens) (UniProt O43463); assay: Inhibition of human SUV39H1 assessed as methyltransferase activity using Histone H3 as substrate at 10 uM by radioisotope based MT HotSpot assay relative to control; summary of the method: as §2
[13] = target: T1, von Hippel-Lindau disease tumor suppressor/Histone-lysine N-methyltransferase EZH2; assay: PROTAC activity at VHL/EZH2 degradation in MLLr AML cell line human EOL1 cells assessed as protein degradation at 0.3 uM measured after 24 hrs by Western blot analysis; assay type: cell-based; summary of the method: as §1
EOL1 = assay: Anti-proliferative activity against human EOL1 cells assessed as cell viability measured after 5 days incubation by CCK-8 assay; assay type: functional, cell-based; settings: EOL1, 120 h
Summary of the method: (§3)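 Cells plated at 3,000–10,000 per well and exposed to serial dilutions for 5 days at 37 °C. CCK-8 (1x) was added for 2–4 h, with absorbance read at 450 nm against a 690 nm reference. IC50 was taken from curve fits. Leukemia lines were grown in RPMI-1640, K562 in IMDM and MDA-MB-468 in DMEM, all with 10 % FBS. Values are means ± SD of two biological experiments (three for BT549 and MDA-MB-468).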

[14] = target: T1, von Hippel-Lindau disease tumor suppressor/Histone-lysine N-methyltransferase EZH2; assay: PROTAC activity at VHL/EZH2 degradation in human MV4-11 cells assessed as protein degradation at 0.03 to 0.3 microM measured after 24 hrs by Western blot analysis; assay type: cell-based; settings: dose 0.03-0.3 µM; summary of the method: as §1
RS4-11 = assay: Anti-proliferative activity against human RS4-11 cells assessed as cell viability measured after 5 days incubation by CCK-8 assay; assay type: functional, cell-based; settings: RS4-11, 120 h; summary of the method: as §3
[15] = target: T1, von Hippel-Lindau disease tumor suppressor/Histone-lysine N-methyltransferase EZH2; assay: PROTAC activity at VHL/EZH2 degradation in human MDA-MB-468 cells assessed as protein degradation at 0.1 to 3 uM measured after 48 hrs by Western blot analysis; assay type: cell-based; settings: dose 0.1-3 µM
Summary of the method: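 BT549 (RPMI-1640) and MDA-MB-468 (DMEM) cells were treated for 48 h. RIPA lysates (~10 μg) were immunoblotted for EZH2 with β-actin as loading control. Blots are representative of three biological experiments.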

BT-549 [16] = assay: Anti-proliferative activity against human BT-549 cells assessed as cell growth inhibition measured after 5 days incubation by CCK-8 assay; assay type: functional, cell-based; settings: BT-549, 120 h; summary of the method: as §3
BT-549 [17] = assay: Inhibition of cell growth in human BT-549 cell spheroid TNBC model assessed as reduction in size of spheroid at 2.5 to 20 uM measured after 5 days by 3D cell culture assay; assay type: functional, cell-based; settings: dose 2.5-20 µM, time 5.0 day
Summary of the method: (§4)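 BT549 cells were coated with nanoshuttle (1 μL per 2000 cells, 24 h) and magnetically levitated in low-adhesion plates. They were grown 7 days at 37 °C until a single solid spheroid formed, then treated 5 d with compound or DMSO. Spheroid area was measured from images, and viability by CellTiter-Glo 3D. Data are means ± SD of three biological experiments, analysed by one-way ANOVA.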

BT-549 [18] = assay: Anti-proliferative activity against human BT-549 cells spheroid TNBC model assessed as decrease in cell viability at 2.5 to 20 uM by Cell Titer Glo 3D assay; assay type: functional, cell-based; settings: dose 2.5-20 µM; summary of the method: as §4
[19] = Toxicity in mouse at 50 mg/kg, ip measured after 4 hrs; assay type: organism-based; settings: in vivo
[20] = target: Histone-lysine N-methyltransferase SUV39H2 (Homo sapiens) (UniProt Q9H5I1); assay: Inhibition of human SUV39H2 assessed as methyltransferase activity using Histone H3 as substrate at 10 uM by radioisotope based MT HotSpot assay relative to control
Chain of Histone-lysine N-methyltransferase SUV39H2 (Homo sapiens) (Q9H5I1 whole entry, looked up): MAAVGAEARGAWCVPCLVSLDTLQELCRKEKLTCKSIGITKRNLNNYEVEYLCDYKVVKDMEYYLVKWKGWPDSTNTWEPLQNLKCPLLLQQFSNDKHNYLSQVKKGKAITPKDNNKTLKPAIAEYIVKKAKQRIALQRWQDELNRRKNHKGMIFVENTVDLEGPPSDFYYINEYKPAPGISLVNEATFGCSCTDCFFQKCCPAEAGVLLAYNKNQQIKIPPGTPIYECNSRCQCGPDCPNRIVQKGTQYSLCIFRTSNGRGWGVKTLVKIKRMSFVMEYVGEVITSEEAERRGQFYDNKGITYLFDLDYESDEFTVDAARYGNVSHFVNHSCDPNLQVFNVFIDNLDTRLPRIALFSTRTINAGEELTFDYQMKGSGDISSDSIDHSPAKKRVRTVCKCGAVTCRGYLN

T1 sequence (P40337 whole entry, looked up): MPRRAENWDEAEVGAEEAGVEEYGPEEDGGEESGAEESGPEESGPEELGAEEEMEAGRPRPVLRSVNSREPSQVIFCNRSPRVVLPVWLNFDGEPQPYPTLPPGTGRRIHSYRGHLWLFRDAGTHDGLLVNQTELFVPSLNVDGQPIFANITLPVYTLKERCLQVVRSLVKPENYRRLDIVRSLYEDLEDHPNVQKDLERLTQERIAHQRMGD
T1 sequence (Q15910 whole entry, looked up): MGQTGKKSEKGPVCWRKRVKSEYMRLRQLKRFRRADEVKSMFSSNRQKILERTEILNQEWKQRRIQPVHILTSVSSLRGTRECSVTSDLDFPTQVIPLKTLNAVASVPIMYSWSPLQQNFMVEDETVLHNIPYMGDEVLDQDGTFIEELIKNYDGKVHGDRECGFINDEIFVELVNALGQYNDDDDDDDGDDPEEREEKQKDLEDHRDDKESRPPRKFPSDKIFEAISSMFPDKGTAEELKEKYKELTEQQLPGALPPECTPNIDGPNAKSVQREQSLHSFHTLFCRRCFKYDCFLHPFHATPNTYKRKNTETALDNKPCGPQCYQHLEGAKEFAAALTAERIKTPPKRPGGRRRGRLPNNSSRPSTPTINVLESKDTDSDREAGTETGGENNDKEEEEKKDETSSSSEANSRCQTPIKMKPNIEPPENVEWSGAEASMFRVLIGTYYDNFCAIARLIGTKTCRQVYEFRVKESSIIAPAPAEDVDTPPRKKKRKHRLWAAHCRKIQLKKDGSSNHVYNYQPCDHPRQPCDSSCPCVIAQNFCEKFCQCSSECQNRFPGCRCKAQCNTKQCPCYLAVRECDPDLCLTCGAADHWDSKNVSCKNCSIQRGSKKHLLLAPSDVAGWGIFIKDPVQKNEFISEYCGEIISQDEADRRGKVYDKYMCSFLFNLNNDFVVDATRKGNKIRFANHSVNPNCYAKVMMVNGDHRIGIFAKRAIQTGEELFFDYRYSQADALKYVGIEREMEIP
Chain of Histone-lysine N-methyltransferase SETD7 (Homo sapiens) (Q8WTS6 whole entry): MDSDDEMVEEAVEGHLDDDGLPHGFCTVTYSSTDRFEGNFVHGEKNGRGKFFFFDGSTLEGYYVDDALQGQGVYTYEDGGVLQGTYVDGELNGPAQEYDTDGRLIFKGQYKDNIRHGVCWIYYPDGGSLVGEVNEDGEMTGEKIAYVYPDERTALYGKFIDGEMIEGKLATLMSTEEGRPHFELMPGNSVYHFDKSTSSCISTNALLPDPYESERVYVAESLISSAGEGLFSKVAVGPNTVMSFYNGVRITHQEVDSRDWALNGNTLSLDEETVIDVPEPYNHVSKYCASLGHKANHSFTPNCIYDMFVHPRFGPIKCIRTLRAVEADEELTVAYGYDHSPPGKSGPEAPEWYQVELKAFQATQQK
Chain of N-lysine methyltransferase KMT5A (Homo sapiens) (Q9NQR1 whole entry): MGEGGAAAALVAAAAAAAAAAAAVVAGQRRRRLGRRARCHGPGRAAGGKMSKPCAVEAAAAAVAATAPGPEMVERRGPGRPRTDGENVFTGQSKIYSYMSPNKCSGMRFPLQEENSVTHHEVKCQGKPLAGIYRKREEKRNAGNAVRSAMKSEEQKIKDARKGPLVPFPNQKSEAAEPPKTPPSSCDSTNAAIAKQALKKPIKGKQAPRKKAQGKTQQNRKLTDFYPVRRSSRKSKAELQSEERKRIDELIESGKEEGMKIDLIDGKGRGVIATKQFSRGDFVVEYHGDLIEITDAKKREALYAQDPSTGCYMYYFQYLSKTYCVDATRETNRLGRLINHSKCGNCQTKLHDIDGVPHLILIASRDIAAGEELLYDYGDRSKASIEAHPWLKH
Chain of von Hippel-Lindau disease tumor suppressor/Polycomb protein EED (Homo sapiens) (O75530 2-441 limits assumed): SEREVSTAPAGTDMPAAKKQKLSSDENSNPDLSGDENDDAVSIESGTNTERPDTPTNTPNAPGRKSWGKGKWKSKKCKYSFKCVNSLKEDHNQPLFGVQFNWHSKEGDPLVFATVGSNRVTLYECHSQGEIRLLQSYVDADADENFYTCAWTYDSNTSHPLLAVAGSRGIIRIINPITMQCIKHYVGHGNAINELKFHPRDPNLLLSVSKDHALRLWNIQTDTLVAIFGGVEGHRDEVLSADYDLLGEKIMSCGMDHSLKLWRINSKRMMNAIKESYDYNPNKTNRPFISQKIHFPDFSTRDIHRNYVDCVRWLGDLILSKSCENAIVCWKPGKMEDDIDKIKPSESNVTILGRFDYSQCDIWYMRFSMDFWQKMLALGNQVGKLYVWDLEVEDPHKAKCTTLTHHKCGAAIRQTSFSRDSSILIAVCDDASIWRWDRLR
Chain of von Hippel-Lindau disease tumor suppressor/Polycomb protein EED (Homo sapiens) (P40337 whole entry partner): as the sequence (P40337 whole entry, looked up) above
Chain of Protein arginine N-methyltransferase 7 (Homo sapiens) (Q9NVM4 whole entry): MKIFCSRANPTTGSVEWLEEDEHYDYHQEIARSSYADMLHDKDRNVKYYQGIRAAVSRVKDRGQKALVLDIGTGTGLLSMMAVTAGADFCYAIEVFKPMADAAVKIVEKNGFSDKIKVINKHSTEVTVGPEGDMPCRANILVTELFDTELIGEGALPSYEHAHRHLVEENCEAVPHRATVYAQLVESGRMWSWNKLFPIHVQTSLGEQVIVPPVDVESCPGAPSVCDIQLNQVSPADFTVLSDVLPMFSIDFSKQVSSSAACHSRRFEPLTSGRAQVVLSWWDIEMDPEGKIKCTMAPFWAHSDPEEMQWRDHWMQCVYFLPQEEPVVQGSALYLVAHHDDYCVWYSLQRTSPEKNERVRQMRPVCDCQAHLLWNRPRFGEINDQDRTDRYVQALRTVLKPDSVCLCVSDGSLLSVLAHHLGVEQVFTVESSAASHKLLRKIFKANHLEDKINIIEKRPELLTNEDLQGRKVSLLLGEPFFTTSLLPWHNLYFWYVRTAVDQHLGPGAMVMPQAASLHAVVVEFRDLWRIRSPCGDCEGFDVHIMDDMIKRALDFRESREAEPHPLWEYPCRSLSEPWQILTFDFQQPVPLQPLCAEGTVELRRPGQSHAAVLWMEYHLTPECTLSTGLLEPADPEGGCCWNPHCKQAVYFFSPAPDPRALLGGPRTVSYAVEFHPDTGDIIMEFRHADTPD
Chain of Histone-lysine N-methyltransferase SMYD3 (Homo sapiens) (Q9H7B4 whole entry): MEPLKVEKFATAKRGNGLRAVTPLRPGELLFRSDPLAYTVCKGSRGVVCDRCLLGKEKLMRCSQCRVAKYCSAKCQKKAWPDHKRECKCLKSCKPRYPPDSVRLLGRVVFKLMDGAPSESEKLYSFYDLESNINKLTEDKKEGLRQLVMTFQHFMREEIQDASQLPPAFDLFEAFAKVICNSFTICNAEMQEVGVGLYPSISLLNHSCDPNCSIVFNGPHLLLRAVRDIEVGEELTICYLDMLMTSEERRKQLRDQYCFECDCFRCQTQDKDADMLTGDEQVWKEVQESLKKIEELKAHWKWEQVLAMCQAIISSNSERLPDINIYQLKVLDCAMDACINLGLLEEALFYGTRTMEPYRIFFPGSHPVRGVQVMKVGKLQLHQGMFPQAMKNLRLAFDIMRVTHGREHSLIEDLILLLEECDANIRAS
Chain of Histone-arginine methyltransferase CARM1 (Homo sapiens) (Q86X55 whole entry): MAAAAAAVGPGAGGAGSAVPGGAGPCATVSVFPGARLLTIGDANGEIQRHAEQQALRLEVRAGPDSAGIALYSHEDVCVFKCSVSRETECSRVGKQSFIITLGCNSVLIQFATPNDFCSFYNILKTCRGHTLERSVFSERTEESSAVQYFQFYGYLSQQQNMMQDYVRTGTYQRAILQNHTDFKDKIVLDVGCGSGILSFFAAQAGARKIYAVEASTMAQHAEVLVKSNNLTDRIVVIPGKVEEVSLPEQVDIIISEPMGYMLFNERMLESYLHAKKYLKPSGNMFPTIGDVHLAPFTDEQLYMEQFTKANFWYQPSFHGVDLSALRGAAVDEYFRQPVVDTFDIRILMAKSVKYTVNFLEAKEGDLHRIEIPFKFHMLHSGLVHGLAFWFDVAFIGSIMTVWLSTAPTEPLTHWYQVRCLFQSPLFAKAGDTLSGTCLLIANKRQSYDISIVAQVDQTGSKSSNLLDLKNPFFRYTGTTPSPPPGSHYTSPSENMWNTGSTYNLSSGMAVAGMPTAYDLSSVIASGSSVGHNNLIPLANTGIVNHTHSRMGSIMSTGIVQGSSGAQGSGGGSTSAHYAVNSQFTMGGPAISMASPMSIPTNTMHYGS
Chain of Protein arginine N-methyltransferase 3 (Homo sapiens) (O60678 2-531 limits assumed): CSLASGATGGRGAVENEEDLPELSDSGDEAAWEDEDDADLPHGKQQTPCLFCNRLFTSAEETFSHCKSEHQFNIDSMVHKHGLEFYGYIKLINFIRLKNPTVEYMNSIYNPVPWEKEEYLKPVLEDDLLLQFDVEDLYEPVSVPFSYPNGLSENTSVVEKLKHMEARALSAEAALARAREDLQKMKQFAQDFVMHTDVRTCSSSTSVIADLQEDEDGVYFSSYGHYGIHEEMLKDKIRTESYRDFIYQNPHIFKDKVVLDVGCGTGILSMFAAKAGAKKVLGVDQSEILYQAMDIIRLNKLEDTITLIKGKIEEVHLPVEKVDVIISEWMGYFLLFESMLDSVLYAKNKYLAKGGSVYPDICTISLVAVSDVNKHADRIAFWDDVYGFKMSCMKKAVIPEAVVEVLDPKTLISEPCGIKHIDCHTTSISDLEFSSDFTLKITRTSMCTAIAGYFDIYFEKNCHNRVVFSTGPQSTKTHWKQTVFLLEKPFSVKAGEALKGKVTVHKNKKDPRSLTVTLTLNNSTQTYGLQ

- Activity [1]: Active
- Activity [2]: Active
- inhibition [3]: < 50%
- inhibition [4]: < 50%
- inhibition [5]: < 50%
- inhibition [6]: < 50%
- inhibition [7]: < 50%
- inhibition [8]: < 50%
- inhibition [9]: < 50%
- inhibition [10]: < 50%
- inhibition [11]: < 50%
- inhibition [12]: < 50%
- Activity [13]: 100%
- Activity [14]: 100%
- IC50 (RS4-11): 410 nM
- Activity [15]: Active
- IC50 (BT-549 [16]): 1450 nM
- inhibition [20]: < 50%
SMILES: CCN(c1cc(-c2ccc(CN3CCN(CCC(=O)NCCCCCCCCCCC(=O)N[C@H](C(=O)N4C[C@H](O)C[C@H]4C(=O)NCc4ccc(-c5scnc5C)cc4)C(C)(C)C)CC3)cc2)cc(C(=O)NCc2c(C)cc(C)[nH]c2=O)c1C)C1CCOCC1
- IC50 (EOL1): 110 nM
- inhibition (BT-549 [17]): Active
- Activity (BT-549 [18]): Active
- Activity [19]: Non-Toxic
